Rows were chosen to be rich in hits. Some 2.5% of all compounds tested hit in one or more screens of this group.
Dyrk1A ADPGlo – inhibitors of rat Dyrk1A kinase. Q63470. ADP-Glo luminescence, NFATc1 peptide. inhibition, % at 12.5 µM. AID 504441. actives 0.43% (n = 310,000);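 note: plate controls were vehicle with enzyme for no effect and no enzyme for full effect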
NSD2 HMT inh – blocks human histone methyltransferase NSD2; O96028; NSD2 peptide methylation, AlphaScreen, 120 min; inhibition, % at 12.5 µM; actives 0.54% (n = 310,000); AID 743445
Target sequence (O96028 whole entry, looked up): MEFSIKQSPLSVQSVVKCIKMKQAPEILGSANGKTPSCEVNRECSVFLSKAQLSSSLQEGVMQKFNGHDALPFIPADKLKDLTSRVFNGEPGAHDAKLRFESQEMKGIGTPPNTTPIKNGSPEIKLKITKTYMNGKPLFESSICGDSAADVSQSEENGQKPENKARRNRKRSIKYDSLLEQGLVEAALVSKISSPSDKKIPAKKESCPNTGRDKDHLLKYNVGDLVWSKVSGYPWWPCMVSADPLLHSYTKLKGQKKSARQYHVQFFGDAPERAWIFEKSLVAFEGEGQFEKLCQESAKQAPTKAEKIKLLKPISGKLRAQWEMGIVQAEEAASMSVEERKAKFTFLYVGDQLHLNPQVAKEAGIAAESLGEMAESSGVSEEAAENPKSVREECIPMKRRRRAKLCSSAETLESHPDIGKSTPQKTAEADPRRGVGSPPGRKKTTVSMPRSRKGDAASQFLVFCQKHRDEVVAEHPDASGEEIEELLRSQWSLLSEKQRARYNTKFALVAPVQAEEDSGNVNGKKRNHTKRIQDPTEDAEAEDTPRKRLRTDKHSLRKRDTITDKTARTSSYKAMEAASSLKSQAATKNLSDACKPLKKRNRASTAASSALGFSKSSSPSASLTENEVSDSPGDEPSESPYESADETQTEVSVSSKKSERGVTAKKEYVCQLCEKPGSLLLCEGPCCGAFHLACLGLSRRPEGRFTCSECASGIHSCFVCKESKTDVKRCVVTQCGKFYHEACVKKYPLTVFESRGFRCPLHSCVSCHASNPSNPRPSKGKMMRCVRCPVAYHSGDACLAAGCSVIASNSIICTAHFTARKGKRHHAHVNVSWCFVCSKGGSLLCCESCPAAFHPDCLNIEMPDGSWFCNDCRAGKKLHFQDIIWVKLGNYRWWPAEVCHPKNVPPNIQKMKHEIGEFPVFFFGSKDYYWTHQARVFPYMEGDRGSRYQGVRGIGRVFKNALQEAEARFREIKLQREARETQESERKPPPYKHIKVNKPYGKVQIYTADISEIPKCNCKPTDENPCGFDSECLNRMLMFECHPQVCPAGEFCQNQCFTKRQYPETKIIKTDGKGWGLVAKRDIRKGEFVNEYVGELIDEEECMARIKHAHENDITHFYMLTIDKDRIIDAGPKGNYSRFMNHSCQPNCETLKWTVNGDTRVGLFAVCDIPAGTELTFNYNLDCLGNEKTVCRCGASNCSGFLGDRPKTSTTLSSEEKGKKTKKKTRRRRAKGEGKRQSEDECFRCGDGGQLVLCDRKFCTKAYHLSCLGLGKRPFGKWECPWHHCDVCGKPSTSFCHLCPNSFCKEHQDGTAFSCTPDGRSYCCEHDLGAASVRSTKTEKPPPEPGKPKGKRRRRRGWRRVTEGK
SR-BI uptake up – enhances SR-BI lipid uptake from DiI-HDL; CHO ldlA[mSR-BI] cells, DiI-HDL uptake fluorescence, 3 h; 100 = double the neutral-control signal; activation, % at 12.5 µM; actives 0.096% (n = 320,000); AID 504775;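 active = mean replicate activation of at least 60% and every replicate at or above 60%; inconclusive = mean or all-replicate condition met, but not both; inactive = mean below 60% and not all replicates reaching 60%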;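 note: 0% = median plate neutral-control signal and 100% = twice that signal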
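system = CHO ldlA[mSR-BI] cells, LDL receptor-null, SR-BI overexpressing | medium = Ham's F12 with 0.5% BSA, HEPES 25 mM, pH 7.4 | probe or stimulus = DiI-HDL 10 µg/mL | compound dosing = single-point compound dose | incubation = compound exposure 3 h, 37 °C | technique = DiI fluorescence, bottom read | read-out = cell-associated DiI fluorescence as measure of HDL uptake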
SR-BI HDL uptake – blocks mouse SR-BI lipid uptake from DiI-HDL; AID 488896; inhibition, % at 12.5 µM; actives 0.96% (n = 320,000); ldlA[mSR-BI] CHO cells, DiI-HDL uptake fluorescence, 3 h;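 active = mean replicate inhibition of at least 70% and a set share of replicates each scoring 70 or more; inconclusive = meets just one of the two criteria; inactive = fails both criteria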;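 note: 0% = median of neutral control wells and 100% = median of positive control wells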
dFosB act-1 – mouse delta FosB homodimer activation | AID 493131 | P13346 | actives 0.99% (n = 340,000) | purified delta FosB, TAMRA-CDK5 oligo fluorescence polarization; percent of positive-control signal above neutral wells | activation, % at 25 µM;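 active = mean activation above about 17%, with every replicate also reaching it, limit read from the data, passing the limit was not always enough; inconclusive = only one of the two conditions met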
CDK5 p35 inh – blocks human CDK5/p35 kinase activity. actives 0.01% (n = 330,000). inhibition, % at 10 µM. Recombinant CDK5/p35, ADP-Glo luminescence, 60 min. AID 488839. Q00535+Q15078;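 active = highest replicate inhibition of at least 50% and at least 75% of replicates reaching 50%; inconclusive = only one of the two criteria met; inactive = both criteria failed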;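 note: plate controls were DMSO neutral control for no effect and GW8510 at 10 µM for full effect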
dFosB act-2 – enhances mouse delta FosB homodimer binding to DNA | purified delta FosB, TAMRA-CDK5 oligo fluorescence polarization; normalised: neutral wells 0, positive control 100 | activation, % at 24.9 µM | AID 588690 | 2,400 tested, under 10 active | shares compounds with dFosB act-1;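 active = highest replicate activation at or above 34% and every replicate reaching that threshold; inconclusive = meets only one of the two criteria; inactive = meets neither criterion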;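 note: higher polarization means more probe DNA bound by delta FosB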
Starred values were filed as active, the others as inactive; ? = inconclusive; nt = no result shown. Cut-off read from the data, not from the text of the source, unless noted: active = inhibition above about 50%; inactive = the rest.

SMILES | Dyrk1A ADPGlo | NSD2 HMT inh | SR-BI uptake up | SR-BI HDL uptake | dFosB act-1 | CDK5 p35 inh | dFosB act-2
COc1cccc(NC(=O)Nc2ccncc2)c1 | 21 | -3 | 29 | -29 | -3 | -1 | nt
O=C(Nc1cccc(/C=C/c2ccccn2)c1)c1cc(Cl)ccn1 | -8 | -2 | -20 | 20 | -29 | 0 | nt
O=C1CC(C(=O)Nc2ccccc2)S/C(=N\N=C\c2ccco2)N1 (stereo unspecified) | 1 | 1 | 3 | -3 | 28* | 0 | 5
COc1ccc(Cn2c(=O)[nH]c3cc(C(=O)N4CCN(c5ccccc5F)CC4)ccc3c2=O)cc1 | -1 | nt | 17 | -17 | 18* | 1 | 5
NC(=O)c1ccc(NC(=O)COC(=O)c2ccc3c(c2)OCO3)cc1 | nt | 7 | 3 | -3 | 24* | 0 | -2
O=C(Cn1nc(C(=O)O)c2ccccc2c1=O)Nc1nc(-c2ccccc2)cs1 | 11 | -9 | nt | nt | 69* | -1 | -2
CC(C)(C)C(=O)NC1CC2CCCC(C1)N2C(=O)Nc1ccccc1 (stereo unspecified) | nt | -1 | 5 | -5 | -6 | 0 | nt
Nn1c(-c2cccc(O)c2)nnc1-c1cccc(O)c1 | 8 | -2 | 0 | 0 | -1 | 0 | nt
NS(=O)(=O)c1ccc(NC(=O)c2cc(-c3ccccc3O)n[nH]2)cc1 | 1 | -1 | -27 | 27 | -5 | 1 | nt
CCN(C)C(=O)Oc1cccc([C@H](C)N(C)C)c1 | nt | -5 | nt | nt | nt | nt | nt
Cc1ccccc1CC(=O)Nc1cccc(S(=O)(=O)N2CCCC2)c1 | nt | 2 | 3 | -3 | -10 | 2 | nt
CN1CCN(NC(=O)Nc2ccc(Br)cc2Cl)CC1 | 6 | 24 | -6 | 6 | -3 | 0 | nt
CC(C)C[C@@H](CN)NC(=O)c1nc[nH]c1C(=O)N[C@@H](CC(C)C)C(=O)CNC[C@H](C)NC(=O)c1nc[nH]c1C(=O)N[C@@H](CC(C)C)C(=O)O | nt | nt | 13 | -13 | -13 | 1 | nt
N#Cc1ccc(-c2ccc(F)cc2)nc1SCC(=O)Nc1sc2c(c1C#N)CCC2 | 0 | -2 | -78 | 78* | 37* | 1 | 1
CNC(=O)c1c[nH]c2ccc(S(=O)(=O)Nc3cccc(SC)c3)cc2c1=O | -1 | 0 | -15 | 15 | 19* | 1 | 2
O=C1NC(=NCc2ccccc2)NC1(c1ccccc1)c1ccccc1 | -1 | -1 | 13 | -13 | 0 | 1 | nt
CC(=O)c1ccc(Nc2nc(-c3sc(C)nc3C)cs2)cc1 | nt | 2 | nt | nt | nt | nt | nt
O=C(Cn1ncc2c([nH]c3ccccc32)c1=O)Nc1ccc(F)cc1F | -4 | -7 | 16 | -16 | 64* | 1 | 9
Cc1cc(NC(=O)CSc2nc(N)c(NC(=O)c3ccccc3F)c(=O)[nH]2)no1 | -7 | nt | 16 | -16 | 22* | 0 | 6
O=C(Cn1cnc2c(oc3ccccc32)c1=O)NCCc1ccccc1 | -1 | 0 | -14 | 14 | 61* | 0 | -3
O=C(c1ccccc1)c1ccsc1C(=O)c1ccccc1 | nt | -2 | nt | nt | nt | nt | nt
CCNC(=O)c1c(NC(=O)C2COc3ccccc3O2)sc2c1CCCC2 (stereo unspecified) | 3 | -1 | -28 | 28 | 27* | -2 | -2
Cc1nc(NC(=O)CC(C)C)sc1-c1csc(Nc2ccc(Cl)cc2Cl)n1 | 8 | nt | -59 | 59 | 1 | -2 | nt
COc1ccccc1S(=O)(=O)Cc1ccc(C(=O)NCc2ccccc2)o1 | -2 | 2 | 9 | -9 | -4 | 1 | nt
NNC(=O)Cn1c(-c2ccccc2)cc(=O)n2ncnc12 | 0 | -1 | 0 | 0 | -3 | -1 | nt
SMILES | Dyrk1A ADPGlo | NSD2 HMT inh | SR-BI uptake up | SR-BI HDL uptake | dFosB act-1 | CDK5 p35 inh | dFosB act-2
C/C(=N\Nc1nc2ccccc2[nH]1)c1ccc([N+](=O)[O-])cc1 | 1 | nt | -26 | 26 | 21* | 1 | 2
CC(C)CN1CN(Cc2ccco2)CNC1=S | 2 | 0 | 8 | -8 | 1 | -1 | nt
C/C(=N\Nc1cc(C)nc(NCc2ccccc2)n1)c1ccc([N+](=O)[O-])cc1 | 1 | 0 | -86 | 86* | 30* | 0 | 1
CCOc1ccc(CN(C)C(=O)c2cc(S(=O)(=O)N3CCCC3)ccc2C)cc1 | nt | -10 | -8 | 8 | -2 | 0 | nt
CCN(CC)S(=O)(=O)c1ccc(Cl)c(NC(=O)c2cc(Cl)cc(Cl)c2)c1 | 2 | -3 | -45 | 45 | 54* | -1 | 0
Cc1ccc(-c2cc(C(=O)Nc3ccc(S(=O)(=O)N4CC(C)OC(C)C4)cc3)[nH]n2)c(O)c1 (stereo unspecified) | 1 | nt | nt | nt | 42* | -1 | 7
CC1(c2ccc(OC(F)F)cc2)NC(=O)N(CC(=O)NCCC2=CCCCC2)C1=O (stereo unspecified) | 6 | 0 | -14 | 14 | -4 | 0 | nt
CCCn1c(N)c(N(CCOC)C(=O)c2ccc(Cl)c([N+](=O)[O-])c2)c(=O)[nH]c1=O | -5 | 1 | 3 | -3 | -8 | -1 | nt
COc1cccc(NC(=O)Nc2cc(NC(=O)Nc3cccc(OC)c3)c(C)nc2C)c1 | 2 | 0 | 14 | -14 | 18* | 0 | 2
Cc1cc(O)c(-c2cc(C(=O)Nc3ccc(S(=O)(=O)N4CCOCC4)cc3)[nH]n2)cc1C | 3 | 0 | -47 | 47 | 25* | 1 | 2
O=C(Cn1cnc2sc(-c3ccccc3)cc2c1=O)NCCc1ccccc1 | 1 | 1 | -5 | 5 | 53* | 0 | 2
O=C(Cn1nc(-c2ccc3c(c2)OCCO3)ccc1=O)Nc1ccc(-n2cnnn2)cc1 | -2 | -2 | 4 | -4 | 81* | -4 | 6
O=C1CN(C(=O)CSc2nc3cc(Cl)ccc3c(=O)n2Cc2ccccc2)c2ccccc2N1 | 3 | -1 | -13 | 13 | 11 | 0 | nt
Cc1ccc(NC(=O)NNC(=O)COc2ccc([N+](=O)[O-])cc2)cc1C | nt | 0 | 6 | -6 | 32* | -5 | -10
Cc1cn(-c2cc(C(=O)Nc3ccc(C)c(NC(=O)N4CCNC4=O)c3)cc(C(F)(F)F)c2)cn1 | 1 | nt | -56 | 56 | 56* | 1 | -2
CN(CC1CCOCC1)C(=O)CC1C(=O)NCCN1CC(c1ccccc1)c1ccccc1 (stereo unspecified) | 5 | 7 | -2 | 2 | -10 | 0 | nt
Cc1ccc(N2C(=O)C3C(C2=O)N2CCCN2C3c2ccccc2)cc1C (stereo unspecified) | -3 | 6 | -6 | 6 | -1 | 1 | nt
Cc1cccc(C)c1N(CC(=O)N1CCOCC1)S(C)(=O)=O | -2 | -3 | 3 | -3 | -6 | 0 | nt

Screening results from PubChem.
